Measured values as given in publication PMC7611345 (Clinical cancer research : an official journal of the …, 2020).
“Also recorded” adds a separate entry of the source.

Columns and labels:
AKT1 = conditions: cited from earlier work
ROCK 2 = conditions: cited from earlier work
p-MLC2 in tumor biopsies = experiment: p-MLC2 in paired tumor biopsies by immunohistochemistry; assay type: in vivo, human; conditions: 180 mg dose level, 5 paired biopsies
In short: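 Fresh tumor biopsies were taken before and after treatment at 180 mg. Four-μm sections were heated at 60 °C for 20 min and retrieved in Tris pH 9 at 110 °C for 6 min. Staining used primary antibody 40 min at RT, biotinylated secondary 1:200, ABC-HRP amplification, VIP substrate and hematoxylin counterstain. Positive-cell detection used intensity scores 0–3, with a random-trees classifier separating tumor from stroma.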

advanced solid tumors = experiment: Clinical efficacy; assay type: in vivo, human; conditions: all dose levels
In short: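 Patients with metastatic solid tumors who had already received standard-of-care treatment took oral test compound three days a week (Mon-Wed-Fri) in 28-day cycles. Cohorts received flat doses from 5 to 300 mg, and one further cohort used intra-patient escalation from 120 to 180 to 240 mg.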

[1] = tested on: patients with solid tumors; experiment: First-in-human phase I dose escalation: safety and tolerability; assay type: in vivo
In short: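 The design was a rolling-six dose escalation across 5–300 mg in 8 cohorts, starting with a single run-in dose 7 days before cycle 1. Dosing was oral, Mon-Wed-Fri, in 28-day cycles. An added cohort escalated within each patient: one week at 120 mg, then 180 mg, then 240 mg during cycle 1. Toxicity was assessed weekly. Patients with hypertension on medication or abnormal fasting glucose were excluded.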

ROCK I = conditions: cited from earlier work
[2] = tested on: p-cofilin in tumor biopsies; experiment: p-cofilin in pre- and post-treatment tumor biopsies, Protein Simple WES assay; assay type: in vivo, human; conditions: 8 pre- and post-treatment biopsies
In short: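 Tumor biopsies were taken pre-dose and 24 h post-dose (cycle 1 day 15 or cycle 2 day 1) at 180 mg given thrice weekly. Phospho- and total cofilin were measured by capillary immunoassay (WES), normalized to GAPDH, and quantified as the area under the chemiluminescence peak. Phospho-cofilin was expressed as percent of pre-dose level.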

[3] = assay type: in vivo; conditions: human, plasma, oral
[4] = tested on: p-GSK3β in platelet-rich plasma; experiment: p-GSK3β; assay type: in vivo, human
In short: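 Blood was sampled at baseline and at 2, 6, 24 and 48 h after the run-in dose and after the cycle 2, day 1 dose. Platelet-rich plasma was prepared, and GSK3β Ser9 phosphorylation was measured by MSD electrochemiluminescent immunoassay. Results were expressed as percent of baseline, normalized to total GSK3β, and compared with predose by Dunnett's test.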

AKT2 = conditions: cited from earlier work
AKT3 = conditions: cited from earlier work
[5] = Cohort 9 120-180-240 mg (n=7), grade 1

In the case of `NC[C@@](O)(c1ccc(Cl)cc1)c1ccc(-c2cn[nH]c2)cc1` [AT13148], the IC50 (AKT1) is given as 38 nM, the IC50 (ROCK 2) is given as 4 nM and the “paired biopsies with reduction of p-MLC2 (H scores) post-treatment” value (p-MLC2 in tumor biopsies) is given as 1/5. For the same compound, the tumor response (advanced solid tumors) was “No complete or partial responses; also recorded: no clinical responses”, the dose-limiting toxicity ([1]; 180 mg) was “skin rash; also recorded: maculopapular rash” and the dose-limiting toxicities ([1]; 240 mg) was “pneumonitis and elevated liver enzymes; also recorded: elevated transaminases and pneumonitis”. The dose-limiting toxicity ([1]; 300 mg) was “hypotension”, the “most common (treatment related) side effects” value ([1]; 5 - 300 mg) was “fatigue, nausea, headaches and hypotension; also recorded: hypotension, nausea, headache and fatigue” and the “Anorexia, No. subjects” value ([1]; Cohort 1 5 mg (n=4), grade 1) was 1. The “Nausea, No. subjects” value ([1]; Cohort 1 5 mg (n=4), grade 1) was 1, the “Fatigue, No. subjects” value ([1]; Cohort 1 5 mg (n=4), grade 2) was 1 and the “Hypotension, No. subjects” value ([1]; Cohort 2 10 mg (n=5), grade 1) was 1. For the same compound, the “Flushing, No. subjects” value ([1]; Cohort 8 300 mg (n=5), grade 1) was 1, the “Headache, No. subjects” value ([1]; Cohort 8 300 mg (n=5), grade 1) was 3 and the “Nausea, No. subjects” value ([1]; Cohort 8 300 mg (n=5), grade 1) was 2. The “Vomiting, No. subjects” value ([1]; Cohort 8 300 mg (n=5), grade 1) was 1, the “Anorexia, No. subjects” value [1, 5] was 2 and the “Diarrhea, No. subjects” value [1, 5] was 2. For the same compound, the “Fatigue, No. subjects” value [1, 5] was 2, the “Hypotension, No. subjects” value [1, 5] was 2 and the “Nausea, No. subjects” value [1, 5] was 4. The “Vomiting, No. subjects” value [1, 5] was 1, the “Fatigue, No. subjects” value ([1]; Cohort 9 120-180-240 mg (n=7), grade 2) was 2 and the DLTs reported ([1]; Cohort 9 intra-patient dose escalation 120-180-240 mg) was “two DLTs (grade 3 pneumonitis at 240 mg and grade 3 rash at 180 mg)”. The “Anorexia, Total No. subjects” value ([1]; all cohorts (n = 51)) was 7 (13.7%), the “Diarrhea, Total No. subjects” value ([1]; all cohorts (n = 51)) was 7 (13.7%) and the “Fatigue, Total No. subjects” value ([1]; all cohorts (n = 51)) was 9 (17.6%). The “Flushing, Total No. subjects” value ([1]; all cohorts (n = 51)) was 6 (11.8%), the “Headache, Total No. subjects” value ([1]; all cohorts (n = 51)) was 12 (23.5%) and the “Hypotension, Total No. subjects” value ([1]; all cohorts (n = 51)) was 20 (39.2%). The “Nausea, Total No. subjects” value ([1]; all cohorts (n = 51)) was 15 (29.4%), the “Vomiting, Total No. subjects” value ([1]; all cohorts (n = 51)) was 7 (13.7%) and the dose-limiting toxicities ([1]; dose doubling from 5 - 160 mg) was “no dose-limiting toxicities reported”. The “time of occurrence of hypotension after dosing” value ([1]; in vivo) was no more than 8 h, the maximally tolerated dose ([1]; orally on days 1, 3 and 5 of each week, 28-day cycles) was 180 mg and the IC50 (ROCK I) was 6 nM. The “post-treatment biopsies showing a reduction of p-cofilin” value ([2]; 180 mg dose level) was 5/8, the “post-treatment biopsies with ≥50% (>50%) reduction of p-cofilin” value ([2]; 180 mg thrice a week) was 3/8 and the half-life [3] was 14.4 to 32.2 h. For the same compound, the AUC ([3]; 180 mg) was 13.4 µM·h, the Cmax ([3]; 180 mg) was 383 nM and the “change of p-GSK3β levels in platelet-rich plasma vs predose” value ([4]; 300 mg, 2 - 6 hrs (legend: 2 - 24 hrs) after treatment, Dunnett's test) was “statistically significant reduction; also recorded: reduced; also recorded: transient reduction”. The “change of p-GSK3β levels in platelet-rich plasma vs predose” value ([4]; doses lower than 300 mg) was “not significant”, the IC50 (AKT2) was 402 nM and the IC50 (AKT3) was 50 nM.
